This note sets out measurements from article PMC4028361 (Immunity, 2014).

Where two headings read alike, the source gives them in different places.

For one assay, the system named is human Vγ9Vδ2 T cells. The assay is classed as cell-based. In a few lines:
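Target HEK cells had endogenous BTN3A silenced by shRNA and were transiently re-transfected with BTN3A isoforms or position-351 mutants. Cells were pretreated 2 h at 37°C with anti-CD277 agonist mAb 20.1 or zoledronate, washed extensively, then cocultured 4 h at 37°C with polyclonal Vγ9Vδ2 T cells in complete RPMI with 10 μM monensin and labelled anti-CD107a. Cells were then stained for Vδ2 TCR and read by flow cytometry.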

Assay [1] addresses G115 Vγ9Vδ2 TCR / BTN3A1 extracellular domain (Homo sapiens, UniProt O00481). The assay is classed as binding. The following applies: SPR; 1mM cHDMAPP co-injected. In a few lines:
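G115 Vγ9Vδ2 TCR was C-terminally biotinylated and multimerized at a 60:1 ratio onto streptavidin-conjugated AmDex polymers. Serial dilutions from 1 ug/ml to 0.03125 ug/ml were injected over immobilized […] BTN3A1, with murine T22 protein also immobilized.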

Assay [2] concerns the target BTN3A1 B30.2 charge reversal mutant (H378D, K393D, R412E, R418E, R469E) (Homo sapiens, UniProt O00481, H408D/K423D/R442E/R448E/R499E). In words: Isothermal titration calorimetry, B30.2 charge reversal mutant. As to conditions: ITC; 25μM protein in cell, 500μM pAg in syringe. In kind it is binding. Background: Isothermal titration calorimetry measures the heat released or taken up as one component is titrated into another.

In assay [3] the target is extracellular domain of BTN3A1 (Homo sapiens, UniProt O00481). In words: Isothermal titration calorimetry, pAg binding to BTN3A1 extracellular domain. As to conditions: ITC at multiple temperatures (25°C, 15°C); 100μM protein, 2mM cHDMAPP.
Chain of extracellular domain of BTN3A1 (O00481 30-254 limits assumed): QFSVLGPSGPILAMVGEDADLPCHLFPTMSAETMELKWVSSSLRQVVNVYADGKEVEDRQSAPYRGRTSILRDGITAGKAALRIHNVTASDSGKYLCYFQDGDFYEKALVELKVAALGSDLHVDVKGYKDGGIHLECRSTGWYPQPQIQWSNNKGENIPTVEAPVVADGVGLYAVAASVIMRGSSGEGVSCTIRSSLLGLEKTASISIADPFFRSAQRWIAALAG

Chain of G115 Vγ9Vδ2 TCR / BTN3A1 extracellular domain (O00481 30-254): as the sequence (O00481 30-254 limits assumed) above
Chain of BTN3A1 B30.2 charge reversal mutant (H378D, K393D, R412E, R418E, R469E) (O00481 322-513 H408D/K423D/R442E/R448E/R499E): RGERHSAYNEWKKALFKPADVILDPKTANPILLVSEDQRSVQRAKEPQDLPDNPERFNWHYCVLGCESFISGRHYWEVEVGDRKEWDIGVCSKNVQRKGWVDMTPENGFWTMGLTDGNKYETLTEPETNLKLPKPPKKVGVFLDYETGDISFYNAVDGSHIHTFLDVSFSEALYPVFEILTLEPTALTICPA

For the compound `O=P(O)(O)C(O)(Cn1ccnc1)P(=O)(O)O` [zoledronate, Zoledronic acid monohydrate], the “Vγ9Vδ2 T cell stimulation (CD107a)” value in the assay with human Vγ9Vδ2 T cells (BTN3A-silenced cells re-expressing BTN3A1_H351R) was “unable to mediate NBP induced stimulation”; in the assay on human Vγ9Vδ2 T cells (BTN3A-silenced cells re-expressing BTN3A3_R351H), “able to mediate NBP induced stimulation”.
As to `C/C(=C\CCP(=O)(O)OP(=O)(O)O)CO` [cHDMAPP, hydroxy-methyl-butyl-pyrophosphonate], the “effect of co-injection on G115 AmDex TCR interaction with immobilized BTN3A1” value in assay [1] is listed as “did not alter observed interactions”. The “binding to B30.2 charge reversal mutant” value in assay [2] is reported as “no detectable binding”. The “binding to the complete extracellular domain of BTN3A1” value in assay [3] is reported as “unable to detect binding”.
